Results: article PMC7446891 (Bioorganic & medicinal chemistry, 2020)

molecular target: EphA2 (Homo sapiens, UniProt P29317); assay: EphA2 activation; assay type: cell-based; conditions: 2 μM in 0.1% DMSO, 1hr, U251 EphA2 cells, vs DMSO control
In short: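 EphA2-overexpressing U251 cells were seeded at 100,000/well, grown 24 h, then given 2 μM test compound in 0.1% DMSO (1 hr per legend; methods text gives 30 min), with 0.1% DMSO vehicle. Cells were lysed 20 min in modified RIPA (pH 7.4, vanadate, NaF, protease inhibitors), immunoprecipitated, then blotted for pEphA/B (1:500) and EphA2 (1:1000), HRP anti-rabbit, chemiluminescence. Bands were quantified by densitometry, 3 experiments, unpaired t-test vs DMSO.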

EphA2, sequence (P29317 24-976): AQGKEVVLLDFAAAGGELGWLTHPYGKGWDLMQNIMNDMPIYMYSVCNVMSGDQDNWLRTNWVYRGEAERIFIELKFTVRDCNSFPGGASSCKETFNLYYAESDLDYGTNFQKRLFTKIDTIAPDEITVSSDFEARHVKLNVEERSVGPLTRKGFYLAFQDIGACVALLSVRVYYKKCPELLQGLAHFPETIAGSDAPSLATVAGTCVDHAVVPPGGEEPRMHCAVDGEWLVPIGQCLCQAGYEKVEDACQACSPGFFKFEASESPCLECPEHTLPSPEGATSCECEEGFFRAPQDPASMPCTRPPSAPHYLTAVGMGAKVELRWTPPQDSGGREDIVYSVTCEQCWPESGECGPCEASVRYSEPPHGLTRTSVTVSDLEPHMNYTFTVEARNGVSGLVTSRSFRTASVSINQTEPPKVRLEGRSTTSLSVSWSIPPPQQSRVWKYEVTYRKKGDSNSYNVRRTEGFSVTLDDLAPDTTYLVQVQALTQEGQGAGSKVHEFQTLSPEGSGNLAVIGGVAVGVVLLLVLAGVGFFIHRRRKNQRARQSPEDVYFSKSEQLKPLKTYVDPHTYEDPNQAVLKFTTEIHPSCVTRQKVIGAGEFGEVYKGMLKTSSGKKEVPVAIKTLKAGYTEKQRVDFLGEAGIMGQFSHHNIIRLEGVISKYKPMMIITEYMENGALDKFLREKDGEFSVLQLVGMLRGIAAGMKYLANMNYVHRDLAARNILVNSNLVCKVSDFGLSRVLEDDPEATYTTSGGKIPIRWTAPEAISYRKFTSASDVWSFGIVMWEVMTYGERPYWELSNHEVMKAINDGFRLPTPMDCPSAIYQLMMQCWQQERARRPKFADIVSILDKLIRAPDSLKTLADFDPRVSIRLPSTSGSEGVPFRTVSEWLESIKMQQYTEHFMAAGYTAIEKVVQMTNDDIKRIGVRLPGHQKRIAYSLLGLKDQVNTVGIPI

SMILES | EphA2 phosphorylation (pEphA/B vs total EphA2)
COc1cc2nc(N3CCN(C(=O)OCCOC(=O)N4CCN(c5nc(N)c6cc(OC)c(OC)cc6n5)CC4)CC3)nc(N)c2cc1OC [Compound 3d, ethane-1,2-diyl bis(4-(4-amino-6,7-dimethoxyquinazolin-2-yl)piperazine-1-carboxylate)] | did not show clear EphA2 activation
COc1cc2nc(N3CCN(C(=O)Oc4ccc(C(C)(C)c5ccc(OC(=O)N6CCN(c7nc(N)c8cc(OC)c(OC)cc8n7)CC6)cc5)cc4)CC3)nc(N)c2cc1OC [Compound 3e, propane-2,2-diylbis(4,1-phenylene)bis(4-(4-amino-6,7-dimethoxyquinazolin-2-yl)piperazine-1-carb oxylate)] | better activity to induce EphA2 phosphorylation
COc1cc2nc(N3CCN(C(=O)c4cccc(NC(=O)OCCOCCOCCOC(=O)Nc5cccc(C(=O)N6CCN(c7nc(N)c8cc(OC)c(OC)cc8n7)CC6)c5)c4)CC3)nc(N)c2cc1OC [Compound 7bg, (ethane-1,2-diylbis(oxy))bis(ethane-2,1-diyl)bis((3-(4-(4-amino-6,7-dimethoxyquinazolin-2-yl)piperazine-1-carbonyl)phenyl)carbamate)] | statistical significance compared to control
